Active and inactive are the calls of the source. No cut-off for these calls is given here.
Legend:
Trypanosoma cruzi [1] = assay: Antitrypanosomal activity against Trypanosoma cruzi Y epimastigotes at 500 uM after 72 hrs; format: functional, organism-based
Trypanosoma cruzi [2] = assay: Antitrypanosomal activity against Trypanosoma cruzi epimastigotes at 500 uM after 72 hrs
Leishmania braziliensis [3] = assay: Antileishmanial activity against Leishmania braziliensis MHOM/BR/75/M2904 promastigotes after 72 hrs; format: functional, organism-based; details: MHOM/BR/75/M2904, 72 h
Summary of the method: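 Exponential-phase promastigotes at 10×10^6/ml in Schneider's medium with 5% FBS were incubated 72 h at 28 °C with compound dilutions from 100 to 1.6. Amphotericin B (31.25–1000 nM) was the positive control and 1% DMSO the negative control. Live parasites were counted in a Neubauer chamber. IC50 came from linear regression, mean ± standard error of three independent triplicate experiments.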

Leishmania braziliensis [4] = assay: Antileishmanial activity against Leishmania braziliensis MHOM/BR/75/M2904 amastigotes assessed as reduction in intracellular amastigote after 48 hrs; format: functional, organism-based
Summary of the method: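 L. braziliensis axenic amastigotes were made by differentiating stationary-phase promastigotes in Schneider medium with 20% FBS, pH 6.3, at 34 °C for 72 h. J774.A1 cells were infected at 10:1 parasite:cell overnight at 34 °C in RPMI with 20% FBS. Cells were exposed to 1–100 compound for 48 h at 34 °C/5% CO2, Giemsa-stained, and 200 cells counted. Percent inhibition above 25% counted as significant.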

SMILES	IC50 (Leishmania braziliensis [3]) [µM]	Activity (Trypanosoma cruzi [1])	Activity (Trypanosoma cruzi [2])	Activity (Leishmania braziliensis [4])
COc1ccc(/C=C/C(=O)c2ccccc2)cc1S(=O)(=O)N1CCOCC1	5.9	inactive	inactive	
COc1ccc(NS(=O)(=O)c2cc(/C=C/C(=O)c3ccccc3)ccc2OC)cc1	7.5	inactive	inactive	
COc1ccc(/C=C/C(=O)c2ccccc2)cc1S(=O)(=O)Nc1ccccc1	69	inactive	inactive	
CCN(CC)S(=O)(=O)c1cc(/C=C/C(=O)c2ccccc2)ccc1OC	5.6	inactive	inactive	
COc1ccc(/C=C/C(=O)c2ccccc2)cc1S(=O)(=O)Nc1ccc(Cl)c(Cl)c1	8.1	inactive	inactive	
COc1ccc(/C=C/C(=O)c2ccccc2)cc1S(=O)(=O)N(C)C	8.6	inactive	inactive	
COc1ccc(/C=C/C(=O)c2ccccc2)cc1 [4-METHOXY CHALCONE]	16.6			

Continued, in another order:

IC50 (Leishmania braziliensis [3]) [µM]	SMILES	Activity (Trypanosoma cruzi [1])	Activity (Trypanosoma cruzi [2])	Activity (Leishmania braziliensis [4])
0.3	C[C@@H]1[C@H](O)[C@@H](C)/C=C/C=C/C=C/C=C/C=C/C=C/C=C/[C@H](O[C@@H]2O[C@H](C)[C@@H](O)[C@H](N)[C@@H]2O)C[C@@H]2O[C@](O)(C[C@@H](O)C[C@@H](O)[C@H](O)CC[C@@H](O)C[C@@H](O)CC(=O)O[C@H]1C)C[C@H](O)[C@H]2C(=O)O [AMPHOTERICIN B]			
13	COc1ccc(/C=C/C(=O)c2ccccc2)cc1S(=O)(=O)N1CCCC1	inactive	inactive	
3.5	COc1ccc(/C=C/C(=O)c2ccccc2)cc1S(=O)(=O)NCc1ccccc1	inactive	inactive	Active
19.6	N=C(N)c1ccc(OCCCCCOc2ccc(C(=N)N)cc2)cc1			
4.6	COc1ccc(/C=C/C(=O)c2ccccc2)cc1S(=O)(=O)Nc1ccc(Cl)cc1	inactive	inactive	
